Series [1] relates to PC-3. Description: Antiproliferative activity against 2D culture of human PC3 cells assessed as cell proliferation at 100 nM after 48 hrs by MTT assay. Type of series: functional. The settings on record: PC-3, 48 h, read-out: Activity. The method, boiled down: (§1)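 MTT assay in 2D cultures; cells grown in DMEM with 10% FBS, penicillin/streptomycin, 2 mM L-glutamine at 37 °C in 5% CO2, then treated in charcoal-treated FCS medium for 48 h at 100 nM. Ethanol vehicle controls; proliferation expressed as percentage ± SD of vehicle-treated cells.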

Series [2] relates to HaCaT. The experiment in a line: Induction of human HaCaT cell differentiation at 100 nM after 48 hrs. Type of series: functional, cell-based. The method, boiled down: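 HaCaT keratinocytes treated with 100 nM for 48 hours in charcoal-treated FCS medium, ethanol vehicle control, and differentiation then assessed.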
The test system of series [3] is MCF7. The experiment in a line: Antiproliferative activity against 3D culture of human MCF7 cells assessed as cell proliferation at 100 nM after 5 days by DAPI staining-based phase contrast microscopic method. Type of series: functional. To be noted: MCF7, 120 h, read-out: Activity. The method, boiled down: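 Three-dimensional MCF-7 cultures treated 5 days with 10^-7 M in charcoal-treated FCS medium; ethanol vehicle. Phase-contrast photographs taken, sphere diameters traced manually across each sphere and scored as relative units; proliferation given as percentage ± SD of vehicle-treated cells.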

The subject of series [4] is SK-OV-3. Description: Antiproliferative activity against 2D culture of human SKOV3 cells assessed as cell proliferation at 100 nM after 48 hrs by MTT assay. In kind it is functional. To be noted: SK-OV-3, 48 h, read-out: Activity. The method, boiled down:
as §1

Series [5] has as its system MCF7. The experiment in a line: Antiproliferative activity against 2D culture of human MCF7 cells assessed as cell proliferation at 100 nM after 48 hrs by MTT assay. In kind it is functional. To be noted: MCF7, 48 h, read-out: Activity. The method, boiled down:
as §1

The nature of series [6]: Antiproliferative activity against 2D culture of human HaCaT cells assessed as cell proliferation at 100 nM after 48 hrs by MTT assay. Type of series: cell-based. The settings on record: HaCaT cells (2D culture), read-out: Activity. The method, boiled down: as §1
The test system of series [7] is Mus musculus. Description: Hypercalcemic activity in CD1 mouse assessed as serum calcium levels at 0.3 ug/kg, ip administered every other day for 3 weeks measured on […] relative to 1,25D. The settings on record: in vivo, 0.0003 mg/kg, 504 h. In kind it is ADME, organism-based. The method, boiled down:
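Mice dosed every other day for 21 days at 0.3 µg/kg, n=5 per group, with vehicle controls; serum calcium reported as mean ± SD.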

The target in series [8] is T1, Vitamin D3 receptor (Homo sapiens, UniProt P11473).
T1 sequence (P11473 whole entry): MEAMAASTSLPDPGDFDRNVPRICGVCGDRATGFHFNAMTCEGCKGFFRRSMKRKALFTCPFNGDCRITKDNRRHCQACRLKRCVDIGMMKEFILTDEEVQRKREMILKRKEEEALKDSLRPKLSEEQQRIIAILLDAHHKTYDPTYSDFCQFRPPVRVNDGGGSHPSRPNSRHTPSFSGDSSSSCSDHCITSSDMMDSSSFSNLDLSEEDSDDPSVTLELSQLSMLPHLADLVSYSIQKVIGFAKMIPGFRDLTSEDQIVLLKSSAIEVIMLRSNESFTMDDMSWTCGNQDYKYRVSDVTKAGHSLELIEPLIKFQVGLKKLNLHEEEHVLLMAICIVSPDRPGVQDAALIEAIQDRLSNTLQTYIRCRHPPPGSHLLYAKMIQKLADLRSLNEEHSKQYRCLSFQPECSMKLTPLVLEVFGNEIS
The experiment in a line: Displacement of fluormone from human full length VDR after 2 hrs by fluorescence polarization assay.

Series [9] addresses T2, Vitamin D3 receptor (Homo sapiens) (UniProt P11473).
T2 sequence (whole entry): T1 sequence (P11473 whole entry)
The experiment in a line: Agonist activity at VDR in human MCF7 cells assessed as transcription of CYP24A1 gene after 24 hrs by luciferase reporter gene assay relative to 1,25D. Type of series: cell-based. The method, boiled down:
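Cells transfected with 1 µg pCYP24A1-Luc plasmid (luciferase under a consensus VDRE from the 24-hydroxylase promoter); after 24 h medium replaced with compound at 10^-11 to 10^-6 M. Bioluminescence imaged and total photon counts quantified. EC50 from dose-response curves as concentration raising luciferase activity by 50%; ratio given as analogue EC50 relative to 1,25D.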

Series [10] has as its target T2, Vitamin D3 receptor (Homo sapiens). Description: Displacement of fluormone from human full length VDR after 2 hrs by fluorescence polarization assay relative to 1,25D. The settings on record: concentration not given here. The method, boiled down:
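Competitive fluorescence polarization VDR binding kit used per manufacturer conditions; compounds tested from 10^-11 to 10^-5 M. IC50 calculated from averaged measurements; activity also expressed as percentage with 1,25D set to 100%.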

Series [11] has as its target T1, Vitamin D3 receptor. The experiment in a line: Agonist activity at VDR in human MCF7 cells assessed as increase in transcription of CYP24A1 gene after 24 hrs by luciferase reporter gene assay. In kind it is cell-based.
Series [12] deals with MDA-MB-436. Description: Cytotoxicity against 3D culture of cancer stem cells derived from human MDA-MB-436 cells assessed as decrease in number of mammospheres at 100 nM after 5 days by DAPI staining-based phase contrast microscopic method. In kind it is functional, cell-based. The method, boiled down:
(§2)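 MDA-MB-436 cells enriched in cancer stem cells grown in a commercial 3D sphere assay per manufacturer's instructions; ethanol or compound (10^-8 or 10^-7 M) added for 5 days. Mammosphere number and diameter quantified from phase-contrast images by manual diameter tracing.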

Series [13] deals with Mus musculus. The experiment in a line: Toxicity in CD1 mouse assessed as effect on kidney at 0.5 to 5 ug/kg, ip administered every other day for 3 weeks measured on […] by hematoxylin and eosin staining-based assay. In kind it is organism-based. The settings on record: in vivo, 504 h.
In series [14] the test system is Mus musculus. The experiment in a line: Hypercalcemic activity in CD1 mouse serum at 0.5 to 5 ug/kg, ip administered every other day for 3 weeks measured on […]. To be noted: in vivo, 504 h. Type of series: ADME, organism-based.
The subject of series [15] is Mus musculus. Description: Toxicity in CD1 mouse assessed as body weight loss at 0.5 to 5 ug/kg, ip administered every other day for 3 weeks measured every week during compound dosing. In kind it is organism-based. To be noted: in vivo, 504 h.
In series [16] the test system is Mus musculus. The experiment in a line: Toxicity in CD1 mouse assessed as effect on liver at 0.5 to 5 ug/kg, ip administered every other day for 3 weeks measured on […] by hematoxylin and eosin staining-based assay. Type of series: organism-based. The settings on record: in vivo, 504 h.
Series [17] relates to MDA-MB-436. Description: Cytotoxicity against 3D culture of cancer stem cells derived from human MDA-MB-436 cells assessed as decrease in growth of mammospheres at 100 nM after 5 days by DAPI staining-based phase contrast microscopic method. In kind it is functional, cell-based. The method, boiled down:
as §2

The test system of series [18] is MDA-MB-231. Description: Antitumor activity against luciferase expressing human MDA-MB-231 cells xenografted in SCID mouse assessed as tumor growth inhibition at 1 ug/kg, ip administered every other day measured every 7 days […] to day 28 post last dose. Type of series: functional, organism-based. The method, boiled down:
(§3)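 SCID mice given subcutaneous MDA-MB-231-luc cells; ten days later (treatment day 0) split into two groups, dosed i.p. at 1 µg/kg in sesame oil, controls sesame oil. Tumor growth followed by in vivo bioluminescence imaging (photon flux) every 7 days until day 28; survival followed to day 60.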

Series [19] relates to MDA-MB-231. The experiment in a line: Antitumor activity against luciferase expressing human MDA-MB-231 cells xenografted in SCID mouse assessed as increase in mouse survival at 1 ug/kg, ip administered every other day starting from day 10 post tumor implantation to day 60. Type of series: functional, organism-based. The method, boiled down: as §3

The source made the active and inactive calls. The rule behind the calls is not given here.

Turning to `C=C1/C(=C\C=C2/CCC[C@]3(C)[C@@H]([C@H](C)CCCC(C)(C)O)CC[C@@H]23)C[C@@H](O)C[C@@H]1O` [CALCITRIOL], the growth at 0.1 µM in [1] turned out to be 77%; in series [3] it was 61%; in series [4] it was 78%; in [5], 66%. In addition, the result in [2] was Active. Besides, the viability at 48 h, 0.1 µM in series [6] was 69%.
For `C=C1/C(=C\C=C(/CCCC)c2cccc(CCCCCC(C)(C)O)c2)C[C@@H](O)C[C@@H]1O`, the Activity in series [7] was 34%; in series [9], 19%. The same compound had an IC50 in series [8] of 10 to 18 nM. For the same compound, the growth at 0.1 µM worked out at 84% in series [1], 84% in [3], 81% in series [4] and 74% in series [5]. In [2], the outcome was Active. The inhibition in [10] came out at 12%. Also, in series [6], the viability at 48 h, 0.1 µM is 71%. Further, in [11], the EC50 fell in the range of 9 to 11 nM.
Consider `C=C1/C(=C\C=C(/CCCCCCC)c2cccc(CCCCCC(C)(C)O)c2)C[C@@H](O)C[C@@H]1O`, for which the results for the Activity in [7] and in [9] were 0% and 5%, respectively. In addition, the IC50 in series [8] was in the range of 3.5 to 160 nM. For the same compound, the growth at 0.1 µM in [1] amounted to 79%; in series [3] it was 55%; in series [4] it was 83%; in [5], 69%. In addition, in series [2], the outcome was Active. For the same compound, the inhibition in series [10] is 7%. Moreover, the viability at 48 h, 0.1 µM in series [6] stood at 71%. For the same compound, the concentration giving a half-maximal response (EC50) in series [11] fell in the range of 29 to 40 nM.
In the case of `C=C1/C(=C\C=C(/CC)c2cccc(CCCCCC(C)(C)O)c2)C[C@@H](O)C[C@@H]1O`, the Activity is 0% in series [7]; “Non-Toxic” in series [13]; “Non-Toxic” in series [14]; “Non-Toxic” in [15]; 33% in series [9]; “Non-Toxic” in [16]. In series [8], this compound registered an IC50 of 4.5 to 11 nM. For the same compound, the growth at 0.1 µM is 78% in series [1], 69% in series [3], 78% in series [4] and 65% in [5]. For the same compound, the outcome in series [12], in series [2], in series [17] and in series [19] was Active. In addition, the inhibition in series [10] was determined as 24%. Further, in series [18], the TGI entry was “Active”. For the same compound, the viability at 48 h, 0.1 µM in [6] stood at 68%. Further, the EC50 in [11] lay in the range of 5.6 to 6.2 nM.
In the case of `C=C1/C(=C\C=C(/CCC)c2cccc(CCCCCC(C)(C)O)c2)C[C@@H](O)C[C@@H]1O`, the Activity in [7] is 41%; in series [9], 21%. This compound returned an IC50 in series [8] of 5.6 to 55 nM. The growth at 0.1 µM in [1] is 83%; in [3], 74%; in [4], 82%; in series [5] it was 69%. In series [2], the outcome was Active. The same compound displayed an inhibition in series [10] of 10%. For the same compound, the viability at 48 h, 0.1 µM in series [6] was 71%. The EC50 in series [11] fell in the range of 8.6 to 9.9 nM.
With `C=C1/C(=C\C=C(/CCCCCC)c2cccc(CCCCCC(C)(C)O)c2)C[C@@H](O)C[C@@H]1O`, the results for the Activity in [7] and in series [9] were 0% and 17%, respectively. Further, in series [8], the IC50 was in the range of 8.3 to 40 nM. The growth at 0.1 µM worked out at 80% in series [1], 79% in [3], 76% in series [4] and 78% in [5]. Moreover, in series [2], the outcome was Active. Besides, in [10], the inhibition came out at 9%. The viability at 48 h, 0.1 µM in series [6] amounted to 74%. Further, the EC50 in [11] was 10 to 13 nM.
